Usually Ki stands for a measure of affinity in units of concentration, obtained from inhibition or displacement. For orientation: pKi means −log10 of the Ki, conventionally taken in molar units.

The source made the active and inactive calls. No cut-off for these calls is given here.

The subject of one test is CD4+ve Th. The experiment in a line: Antiproliferative activity against mouse CD4+ve Th cells at 100 uM measured after 48 hrs by flow cytometry analysis. Type of test: functional, cell-based. The method, boiled down: (§1)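 Splenocytes came from female wild-type BALB/c mice and were red-cell lysed. They were labelled with 5 μM CFSE for 10 min at room temperature and activated with soluble anti-mouse CD3 (145.2C11) at 33 ng/mL. Culture ran 48 h in RPMI with 10% FCS and 2 μM 2-mercaptoethanol. Percent proliferating CD4+ and CD8+ cells was read by flow cytometry. n≥6 independent experiments; one-way ANOVA with Tukey.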
(In general: In flow cytometry, cells or beads pass a laser one at a time.)
As for `Cc1nnc2n1-c1ccc(Cl)cc1C(c1ccccc1)=NC2` [ALPRAZOLAM], the outcome was Active.

System in a further test: not listed separately
Kind of test: Antiproliferative activity against human CD4+ve T cells at 33 uM measured after 96 hrs by flow cytometry analysis relative to control. Type of test: functional, CD4+ve Th. A digest of the protocol: (§2)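 Human PBMC were isolated from leukocyte cones by density gradient centrifugation and frozen. After overnight high-density culture at 1×10^7 cells/ml, cells were labelled with 5 μM CFSE for 10 min at room temperature and stimulated with soluble anti-CD3 (OKT3) at 100 pg/mL. Culture ran 96 h. Proliferating CD4+ and CD8+ cells were scored by CFSE flow cytometry against a PBS control. n≥6 independent experiments; one-way ANOVA with Tukey.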
`Cc1nnc2n1-c1ccc(Cl)cc1C(c1ccccc1)=NC2` [ALPRAZOLAM] registered an Activity of 35.7%.

System in a further test: not listed separately
Kind of test: Induction of cell proliferation of human CD8-positive T cells at 100 uM measured after 96 hrs by flow cytometry analysis relative to control. Type of test: functional. The method, boiled down: (§3)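 Rescue format on human PBMC. Cells were CFSE-labelled (5 μM), stimulated with anti-CD3 OKT3 at 100 pg/mL, and treated with alprazolam 33 μM plus test agent at 100 μM. Culture ran 96 h. Proliferating CD4+ and CD8+ T cell percentages were measured by flow cytometry. Vehicle controls (methanol, DMSO) were included. n≥6 independent experiments; one-way ANOVA with Tukey.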
Regarding `C[N+]1(C)CCc2cc3c(cc2[C@H]1[C@@H]1OC(=O)c2c1ccc1c2OCO1)OCO3.[I-]`, the Activity is recorded as 20%.

In the next test the target is GABA-A receptor; anion channel. The experiment in a line: Displacement of [3H]-muscimol from rat cortical synaptic membrane GABAA receptor assessed as inhibition constant by microscint-scintillation method. Type of test: cell membranes, Cortex. The method, boiled down: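 Rat cortical synaptic membranes, washed repeatedly in 50 mM Tris-HCl pH 7.4, 70–80 μg protein. Incubated at 0 °C with 5 nM [3H]-muscimol (final) and a range of test concentrations, then filtered and counted by scintillation. Nonspecific binding defined with 1.0 mM GABA. IC50 converted to Ki by Cheng–Prusoff, triplicate, three independent experiments.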
(In general: Displacement assays read how much labelled ligand stays bound in the presence of the test substance.)
Regarding `O=C(c1ccccc1Br)N1CCC2(CCNCC2)CC1`, the Ki stood at 2.7 µM. Still for that read-out and setting: in the case of `COC(=O)N1CCC2(CCNCC2)CC1` it was 37 µM; in that of `Cc1ccccc1C(=O)N1CCC2(CCNCC2)CC1`, 4.2 µM. Consider `Nc1cccc(C(=O)N2CCC3(CCNCC3)CC2)c1`, for which the Ki amounted to 1.2 µM. As for `O=C(c1cccc(O)c1)N1CCC2(CCNCC2)CC1`, the Ki amounted to 0.34 µM and the negative logarithm of the Ki (pKi) was 6.49. Regarding `O=C(c1cccc(OCc2ccccc2)c1)N1CCC2(CCNCC2)CC1`, the Ki came out at 1 µM. As to `O=C(c1cccc(Br)c1)N1CCC2(CCNCC2)CC1`, the Ki was found to be 0.3 µM. `Brc1ccc(CN2CCC3(CCNCC3)CC2)cc1`: the Ki was determined as 27 µM. Turning to `O=C(c1ccccc1)N1CCC2(CCNCC2)CC1`, the Ki came out at 1.4 µM.

Consider `Nc1ccc(C(=O)N2CCC3(CCNCC3)CC2)cc1`, for which the inhibition constant (Ki) came to 0.71 µM and the pKi was 6.16. Turning to `Cc1cccc(CN2CCC3(CCNCC3)CC2)c1`, the Ki is more than 200 µM. Take `O=C(c1ccc([N+](=O)[O-])cc1)N1CCC2(CCNCC2)CC1`: the Ki was 9.4 µM. Still for that read-out and setting: in the case of `O=C(c1ccc(C(F)(F)F)cc1)N1CCC2(CCNCC2)CC1` it was 2.2 µM. On to `O=C(c1ccc(Br)cc1)N1CCC2(CCNCC2)CC1`, for which the Ki was 0.23 µM. On to `O=C(c1ccc(O)cc1)N1CCC2(CCNCC2)CC1`, for which the Ki was determined as 0.86 µM and the pKi is recorded as 6.08.

As to `O=C(c1ccc(OCc2ccccc2)cc1)N1CCC2(CCNCC2)CC1`, the inhibitory constant (Ki) turned out to be 1 µM. The same measure, in the same setting: under `CC(=O)N1CCC2(CCNCC2)CC1` stands more than 100 µM.

Regarding `O=C(c1cccc([N+](=O)[O-])c1)N1CCC2(CCNCC2)CC1`, the Ki was determined as 1.5 µM.

Take `O=C(c1cccc(OCc2cccs2)c1)N1CCC2(CCNCC2)CC1`: the Ki worked out at 1 µM.

System in another test: not listed separately
The experiment in a line: Antiproliferative activity against human CD8-positive T cells at 33 uM measured after 96 hrs by flow cytometry analysis relative to control. Type of test: functional, CD8-positive T cell. A digest of the protocol: as §2
Regarding `Cc1nnc2n1-c1ccc(Cl)cc1C(c1ccccc1)=NC2` [ALPRAZOLAM], the Activity is listed as 34.8%.

A further test concerns CD8-positive T cell. Kind of test: Antiproliferative activity against mouse CD8-positive T cells at 100 uM measured after 48 hrs by flow cytometry analysis. The test is classed as functional, cell-based. The method, boiled down:
as §1
For `Cc1nnc2n1-c1ccc(Cl)cc1C(c1ccccc1)=NC2` [ALPRAZOLAM], the outcome was Active.

In the next test the test system is CD4+ve Th. Kind of test: Induction of cell proliferation of human CD4+ve Th cells at 100 uM measured after 96 hrs by flow cytometry analysis relative to control. The test is classed as functional. A digest of the protocol: as §3
`C[N+]1(C)CCc2cc3c(cc2[C@H]1[C@@H]1OC(=O)c2c1ccc1c2OCO1)OCO3.[I-]` yielded an Activity of 20%.

The values above are taken from ChEMBL document CHEMBL5096209, “Structure-Activity Studies of 3,9-Diazaspiro[5.5]undecane-Based γ-Aminobutyric Acid Type A Receptor Antagonists with Immunomodulatory Effect” (J Med Chem, 2021).
